Laboratory results reported in ChEMBL document CHEMBL1136707, “From pure FPP to mixed FPP and CAAX competitive inhibitors of farnesyl protein transferase” (Bioorg Med Chem Lett, 2003).

How the values were obtained:
[1] = target: Protein farnesyltransferase (Bos taurus, UniProt P29702+P49355); assay: In vitro inhibition of bovine Farnesyl transferase; format: protein-complex assay
In short: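 Purified bovine FPTase, assayed as in ref 15, with dansyl-GCVLS peptide and FPP as substrates, both at […].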

[2] = target: Protein farnesyltransferase (Homo sapiens, UniProt P49354+P49356); assay: Inhibition of farnesylation of H-Ras in DLD-1 cells; format: functional, cell-based
[3] = target: T1, Protein farnesyltransferase (Bos taurus) (UniProt P29702+P49355); assay: Inhibition of FPTase at 100 nM using 5 uM FPP as substrate; format: protein-complex assay
In short: (§1)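 FPP-dependence study using purified bovine FPTase. Dansyl-GCVLS peptide was held at a fixed level of […] while FPP concentration was varied. Inhibitor was tested at a single fixed concentration, and the read-out was percent inhibition of farnesylation.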

[4] = target: T1, Protein farnesyltransferase (Bos taurus); assay: Inhibition of FPTase at 100 nM using 1 uM Dansyl-GCVLS; format: protein-complex assay
In short: (§2)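 Peptide-dependence study using purified bovine FPTase. Dansyl-GCVLS substrate concentration was varied with the inhibitor at a single fixed concentration, and activity was reported as percent enzyme inhibition.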

[5] = target: T1, Protein farnesyltransferase (Bos taurus); assay: Inhibition of FPTase at 100 nM using 10 uM FPP as substrate; format: protein-complex assay; in short: as §1
[6] = target: T1, Protein farnesyltransferase (Bos taurus); assay: Inhibition of FPTase at 100 nM using 0.5 uM Dansyl-GCVLS; format: protein-complex assay; in short: as §2
[7] = target: T1, Protein farnesyltransferase (Bos taurus); assay: Inhibition of FPTase at 100 nM using 10 uM Dansyl-GCVLS; format: protein-complex assay; in short: as §2
[8] = target: T1, Protein farnesyltransferase (Bos taurus); assay: Inhibition of FPTase at 100 nM using 20 uM Dansyl-GCVLS; format: protein-complex assay; in short: as §2
[9] = target: T1, Protein farnesyltransferase (Bos taurus); assay: Inhibition of FPTase at 100 nM using 2 uM FPP as substrate; format: protein-complex assay; in short: as §1
[10] = target: T1, Protein farnesyltransferase (Bos taurus); assay: Inhibition of FPTase at 100 nM using 5 uM Dansyl-GCVLS; format: protein-complex assay; in short: as §2
[11] = target: T1, Protein farnesyltransferase (Bos taurus); assay: Inhibition of FPTase at 100 nM using 20 uM FPP as substrate; format: protein-complex assay; in short: as §1
[12] = target: T1, Protein farnesyltransferase (Bos taurus); assay: Inhibition of FPTase at 100 nM using 0.5 uM FPP as substrate
[13] = target: T1, Protein farnesyltransferase (Bos taurus); assay: Inhibition of FPTase at 100 nM using 2 uM Dansyl-GCVLS; format: protein-complex assay; in short: as §2
[14] = target: T1, Protein farnesyltransferase (Bos taurus); assay: Inhibition of FPTase at 10 nM using 2 uM FPP as substrate; format: protein-complex assay; in short: as §1
[15] = target: T1, Protein farnesyltransferase (Bos taurus); assay: Inhibition of FPTase at 10 nM using 0.5 uM FPP as substrate; format: protein-complex assay; in short: as §1
[16] = target: T1, Protein farnesyltransferase (Bos taurus); assay: Inhibition of FPTase at 10 nM using 5 uM FPP as substrate; format: protein-complex assay; in short: as §1
[17] = target: T1, Protein farnesyltransferase (Bos taurus); assay: Inhibition of FPTase at 10 nM using 10 uM Dansyl-GCVLS; format: protein-complex assay; in short: as §2
[18] = target: T1, Protein farnesyltransferase (Bos taurus); assay: Inhibition of FPTase at 10 nM using 0.5 uM Dansyl-GCVLS; format: protein-complex assay; in short: as §2
[19] = target: T1, Protein farnesyltransferase (Bos taurus); assay: Inhibition of FPTase at 10 nM using 10 uM FPP as substrate; format: protein-complex assay; in short: as §1
[20] = target: T1, Protein farnesyltransferase (Bos taurus); assay: Inhibition of FPTase at 10 nM using 1 uM FPP as substrate; format: protein-complex assay; in short: as §1
[21] = target: T1, Protein farnesyltransferase (Bos taurus); assay: Inhibition of FPTase at 10 nM using 20 uM FPP as substrate; format: protein-complex assay; in short: as §1
[22] = target: T1, Protein farnesyltransferase (Bos taurus); assay: Inhibition of FPTase at 10 nM using 2 uM Dansyl-GCVLS; format: protein-complex assay; in short: as §2
[23] = target: T1, Protein farnesyltransferase (Bos taurus); assay: Inhibition of FPTase at 10 nM using 20 uM Dansyl-GCVLS; format: protein-complex assay; in short: as §2
[24] = target: T1, Protein farnesyltransferase (Bos taurus); assay: Inhibition of FPTase at 10 nM using 1 uM Dansyl-GCVLS; format: protein-complex assay; in short: as §2

Q: For `CC(C)=CCC/C(C)=C/CC/C(C)=C/CC(NCc1cncn1C)C(=O)NCc1ccccc1` (stereo not drawn), which IC50 [1] is on record?
A: Its IC50 is over 10000 nM.

Q: With `CC(C)=CCC/C(C)=C/CC/C(C)=C/CC(C(=O)NCc1ccccc1)N(Cc1cncn1Cc1ccc(C#N)cc1)S(=O)(=O)c1ccccc1` (stereo not drawn) as the compound, how does the IC50 [2] read?
A: Its IC50 is over 10000 nM.

Q: What about the IC50 [1] of the same compound?
A: The IC50 was 40 nM.

Q: `CC(C)=CCC/C(C)=C/CC/C(C)=C/CC(NCc1cncn1Cc1ccc(C#N)cc1)C(=O)N[C@@H](Cc1ccccc1)C(=O)O` (stereo partly drawn) was tested. Which IC50 [2] did it give?
A: The IC50 was 5000 nM.

Q: What does the source list for `CC(C)=CCC/C(C)=C/CC/C(C)=C/CC(C(=O)NCc1ccccc1)N(Cc1cncn1C)S(=O)(=O)c1ccccc1` (stereo not drawn)?
A: IC50 [2]: 1000 nM; IC50 [1]: 670 nM

Q: With `CC(C)=CCC/C(C)=C/CC/C(C)=C/CC(C(=O)N[C@@H](Cc1ccccc1)C(=O)O)N(Cc1cncn1C)S(=O)(=O)c1ccccc1` (stereo partly drawn) as the compound, how does the IC50 [2] read?
A: Its IC50 is 10000 nM.

Q: What about the IC50 [1] of the same compound?
A: Its IC50 is 470 nM.

Q: `CC(C)=CCC/C(C)=C/CC/C(C)=C/CC1C(=O)N(Cc2ccccc2)C(=O)N1Cc1cncn1Cc1ccc(C#N)cc1` (stereo not drawn) was tested. Which IC50 [1] did it give?
A: Its IC50 is 200 nM.

Q: What does the source list for `CC(C)=CCC/C(C)=C/CC/C(C)=C/CC(C(=O)N[C@@H](Cc1ccccc1)C(=O)O)P(=O)(O)O` (stereo partly drawn)?
A: IC50 [2]: > 10000 nM; IC50 [1]: 83 nM; inhibition [3]: 9%; inhibition ([3]; in the assay text read “1 uM FPP” for “5 uM FPP”): 72%; inhibition [4]: 42%; inhibition [5]: 9%; inhibition [6]: 43%; inhibition [7]: 33%; inhibition [8]: 38%; inhibition [9]: 37%; inhibition [10]: 34%; inhibition [11]: 10%; inhibition [12]: 80%; inhibition [13]: 41%

Q: With `CC(C)=CCC/C(C)=C/CC/C(C)=C/CC(NCc1cncn1Cc1ccc(C#N)cc1)C(=O)NCc1ccccc1` (stereo not drawn) as the compound, how does the inhibition [14] read?
A: The inhibition was 42%.

Q: And the inhibition [15]?
A: Its inhibition is 54%.

Q: And the inhibition [16]?
A: Its inhibition is 38%.

Q: What about the inhibition [17] of the same compound?
A: Its inhibition is 14%.

Q: What about the IC50 [2] of the same compound?
A: The IC50 was 1000 nM.

Q: And the inhibition [18]?
A: The inhibition was 49%.

Q: And the IC50 [1]?
A: Its IC50 is 6 nM.

Q: And the inhibition [19]?
A: The inhibition was 36%.

Q: What about the inhibition [20] of the same compound?
A: The inhibition was 55%.

Q: And the inhibition [21]?
A: The inhibition was 32%.

Q: And the inhibition [22]?
A: Its inhibition is 38%.

Q: What about the inhibition [23] of the same compound?
A: The inhibition was 3%.

Q: What about the inhibition [24] of the same compound?
A: The inhibition was 41%.

Q: And the inhibition ([10]; 10 nM, in the assay text read “10 nM” for “100 nM”)?
A: The inhibition was 27%.

Q: `CC(C)=CCC/C(C)=C/CC/C(C)=C/CC1C(=O)N(Cc2ccccc2)C(=O)N1Cc1cncn1C` (stereo not drawn) was tested. Which IC50 [1] did it give?
A: The IC50 was 700 nM.
